# Laboratory results from ChEMBL document CHEMBL4145675, “2-Phenylquinoline S. aureus NorA Efflux Pump Inhibitors: Evaluation of the Importance of Methoxy Group Introduction” (J Med Chem, 2018).
# The source made the active and inactive calls. The calls are words filed in the database; no cut-off is given here.
# Molecular target: T1, Quinolone resistance protein NorA (Staphylococcus aureus) (UniProt P0A0J7)
# T1 sequence (whole entry): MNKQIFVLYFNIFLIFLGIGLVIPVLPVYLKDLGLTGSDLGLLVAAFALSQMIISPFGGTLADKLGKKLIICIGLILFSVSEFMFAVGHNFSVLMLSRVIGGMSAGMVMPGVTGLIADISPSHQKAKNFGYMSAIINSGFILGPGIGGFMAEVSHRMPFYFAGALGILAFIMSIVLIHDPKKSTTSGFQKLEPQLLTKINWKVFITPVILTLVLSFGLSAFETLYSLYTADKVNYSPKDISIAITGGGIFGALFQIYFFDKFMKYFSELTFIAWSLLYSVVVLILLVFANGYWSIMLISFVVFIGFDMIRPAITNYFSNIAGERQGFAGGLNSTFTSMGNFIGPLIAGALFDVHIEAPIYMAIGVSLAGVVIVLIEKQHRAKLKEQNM
# Assay: Inhibition of NorA in Staphylococcus aureus SA-K2378 assessed as synergistic potentiation of ciprofloxacin-induced antimicrobial activity at 0.78 to 100 ug/ml by microdilution method based Checkerboard assay
# Conditions: not given
row,SMILES,inhibition
1,CCCOc1ccc(-c2cc(OCCN(CC)CC)c3ccccc3n2)cc1,Active
2,CCCOc1ccc(-c2cc(OCCN(CC)CC)c3ccc(OC)cc3n2)cc1,Active
3,CCCOc1ccc(-c2cc(OCCN3CCc4cc(OC)c(OC)cc4C3)c3c(OC)cc(OC)cc3n2)cc1,Active
4,CCCOc1ccc(-c2cc(OCCN3CCc4cc(OC)c(OC)cc4C3)c3cc(OC)cc(OC)c3n2)cc1,Active
5,COC(=O)[C@H]1[C@H]2C[C@@H]3c4[nH]c5cc(OC)ccc5c4CCN3C[C@H]2C[C@@H](OC(=O)c2cc(OC)c(OC)c(OC)c2)[C@@H]1OC [RESERPINE],Active

# Tested on: Staphylococcus aureus
# Assay: Antimicrobial activity against NorA overexpressing Staphylococcus aureus SA-K2378 by microdilution method
# Assay type: organism-based
# Conditions: in vivo
# Procedure, shortened: (§1)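 CLSI broth microdilution MIC of the compound alone. Strains: SA-K1902 (norA deleted), SA-K2378 (SA-K1902 carrying norA plus its promoter on multicopy plasmid pCU1), SA-1199B (norA overexpressing, GrlA A116E).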
row,SMILES,MIC [µg/mL]
1,O=C(O)c1cn(C2CC2)c2cc(N3CCNCC3)c(F)cc2c1=O [CIPROFLOXACIN],2.5

# Molecular target: T1, Quinolone resistance protein NorA (Staphylococcus aureus)
# Assay: Inhibition of NorA in Staphylococcus aureus SA-1199B expressing GrlA A116E mutant assessed as synergistic potentiation of ciprofloxacin-induced antimicrobial activity at 0.78 ug/ml by microdilution method based Checkerboard assay
# Conditions: not given
row,SMILES,inhibition
1,CCCOc1ccc(-c2cc(OCCN(CC)CC)c3ccc(OC)cc3n2)cc1,Active
2,CCCOc1ccc(-c2cc(OCCN3CCc4cc(OC)c(OC)cc4C3)c3c(OC)cc(OC)cc3n2)cc1,Active
3,CCCOc1ccc(-c2cc(OCCN3CCc4cc(OC)c(OC)cc4C3)c3cc(OC)cc(OC)c3n2)cc1,Active

# Tested on: Staphylococcus aureus
# Assay: Antimicrobial activity against Staphylococcus aureus SA-1199B expressing wild type norA by microdilution method
# Assay type: organism-based
# Conditions: in vivo
# Procedure, shortened: (§2)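 Broth microdilution MIC per CLSI guidelines. ATCC 25923 is norA wild-type. SA-1199B overexpresses norA and carries an A116E GrlA substitution.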
row,SMILES,MIC [µg/mL]
1,CCCOc1ccc(-c2cc(OCCN(CC)CC)c3ccccc3n2)cc1,> 100
2,CCCOc1ccc(-c2cc(OCCN(CC)CC)c3ccc(OC)cc3n2)cc1,> 100
3,CCCOc1ccc(-c2cc(OCCN3CCc4cc(OC)c(OC)cc4C3)c3c(OC)cc(OC)cc3n2)cc1,100
4,O=C(O)c1cn(C2CC2)c2cc(N3CCNCC3)c(F)cc2c1=O [CIPROFLOXACIN],0.63
5,CCCOc1ccc(-c2cc(OCCN3CCc4cc(OC)c(OC)cc4C3)c3cc(OC)cc(OC)c3n2)cc1,25
6,COC(=O)[C@H]1[C@H]2C[C@@H]3c4[nH]c5cc(OC)ccc5c4CCN3C[C@H]2C[C@@H](OC(=O)c2cc(OC)c(OC)c(OC)c2)[C@@H]1OC [RESERPINE],> 100

# Molecular target: T1, Quinolone resistance protein NorA (Staphylococcus aureus)
# Assay: Inhibition of NorA in Staphylococcus aureus SA-1199B expressing GrlA A116E mutant assessed as minimal potentiating drug concentration causing 8 fold reduction in ciprofloxacin MIC by microdilution method based Checkerboard assay
# Conditions: not given
row,SMILES,Activity [µg/mL]
1,CCCOc1ccc(-c2cc(OCCN(CC)CC)c3ccccc3n2)cc1,12.5
2,CCCOc1ccc(-c2cc(OCCN(CC)CC)c3ccc(OC)cc3n2)cc1,6.25
3,CCCOc1ccc(-c2cc(OCCN3CCc4cc(OC)c(OC)cc4C3)c3c(OC)cc(OC)cc3n2)cc1,< 100
4,CCCOc1ccc(-c2cc(OCCN3CCc4cc(OC)c(OC)cc4C3)c3cc(OC)cc(OC)c3n2)cc1,3.13
5,COC(=O)[C@H]1[C@H]2C[C@@H]3c4[nH]c5cc(OC)ccc5c4CCN3C[C@H]2C[C@@H](OC(=O)c2cc(OC)c(OC)c(OC)c2)[C@@H]1OC [RESERPINE],> 100

# Tested on: Staphylococcus aureus
# Assay: Synergistic potentiation of ciprofloxacin-induced antimicrobial activity against norA deleted Staphylococcus aureus SA-K1902 at 0.78 to 100 ug/ml by microdilution method based Checkerboard assay
# Assay type: functional, organism-based
# Conditions: not given
row,SMILES,Activity
1,CCCOc1ccc(-c2cc(OCCN(CC)CC)c3ccccc3n2)cc1,inactive
2,CCCOc1ccc(-c2cc(OCCN(CC)CC)c3ccc(OC)cc3n2)cc1,inactive
3,CCCOc1ccc(-c2cc(OCCN3CCc4cc(OC)c(OC)cc4C3)c3c(OC)cc(OC)cc3n2)cc1,inactive
4,CCCOc1ccc(-c2cc(OCCN3CCc4cc(OC)c(OC)cc4C3)c3cc(OC)cc(OC)c3n2)cc1,inactive
5,COC(=O)[C@H]1[C@H]2C[C@@H]3c4[nH]c5cc(OC)ccc5c4CCN3C[C@H]2C[C@@H](OC(=O)c2cc(OC)c(OC)c(OC)c2)[C@@H]1OC [RESERPINE],inactive

# Tested on: Staphylococcus aureus
# Assay: Synergistic potentiation of ciprofloxacin-induced antimicrobial activity against Staphylococcus aureus SA-1199 at 0.78 to 100 ug/ml by microdilution method based Checkerboard assay
# Assay type: functional, organism-based
# Conditions: not given
row,SMILES,inhibition
1,CCCOc1ccc(-c2cc(OCCN(CC)CC)c3ccc(OC)cc3n2)cc1,Active
2,CCCOc1ccc(-c2cc(OCCN3CCc4cc(OC)c(OC)cc4C3)c3c(OC)cc(OC)cc3n2)cc1,Active
3,CCCOc1ccc(-c2cc(OCCN3CCc4cc(OC)c(OC)cc4C3)c3cc(OC)cc(OC)c3n2)cc1,Active

# Tested on: Staphylococcus aureus
# Assay: Antimicrobial activity against NorA deficient Staphylococcus aureus SA-K1902 by microdilution method
# Assay type: organism-based
# Conditions: in vivo
# Procedure, shortened: as §1
row,SMILES,MIC [µg/mL]
1,CCCOc1ccc(-c2cc(OCCN(CC)CC)c3ccccc3n2)cc1,50
2,CCCOc1ccc(-c2cc(OCCN(CC)CC)c3ccc(OC)cc3n2)cc1,25
3,O=C(O)c1cn(C2CC2)c2cc(N3CCNCC3)c(F)cc2c1=O [CIPROFLOXACIN],0.31
4,CCCOc1ccc(-c2cc(OCCN3CCc4cc(OC)c(OC)cc4C3)c3cc(OC)cc(OC)c3n2)cc1,25
5,COC(=O)[C@H]1[C@H]2C[C@@H]3c4[nH]c5cc(OC)ccc5c4CCN3C[C@H]2C[C@@H](OC(=O)c2cc(OC)c(OC)c(OC)c2)[C@@H]1OC [RESERPINE],> 100

# Tested on: Staphylococcus aureus
# Assay: Antimicrobial activity against Staphylococcus aureus ATCC 25923 by microdilution method
# Assay type: organism-based
# Conditions: in vivo
# Procedure, shortened: as §2
row,SMILES,MIC [µg/mL]
1,CCCOc1ccc(-c2cc(OCCN(CC)CC)c3ccccc3n2)cc1,100
2,CCCOc1ccc(-c2cc(OCCN(CC)CC)c3ccc(OC)cc3n2)cc1,50
3,CCCOc1ccc(-c2cc(OCCN3CCc4cc(OC)c(OC)cc4C3)c3c(OC)cc(OC)cc3n2)cc1,100
4,O=C(O)c1cn(C2CC2)c2cc(N3CCNCC3)c(F)cc2c1=O [CIPROFLOXACIN],0.31
5,CCCOc1ccc(-c2cc(OCCN3CCc4cc(OC)c(OC)cc4C3)c3cc(OC)cc(OC)c3n2)cc1,25
6,COC(=O)[C@H]1[C@H]2C[C@@H]3c4[nH]c5cc(OC)ccc5c4CCN3C[C@H]2C[C@@H](OC(=O)c2cc(OC)c(OC)c(OC)c2)[C@@H]1OC [RESERPINE],> 100

# Molecular target: T1, Quinolone resistance protein NorA (Staphylococcus aureus)
# Assay: Inhibition of NorA in Staphylococcus aureus SA-K2378 assessed as synergistic potentiation of ciprofloxacin-induced antimicrobial activity at 0.78 ug/ml by microdilution method based Checkerboard assay
# Conditions: not given
row,SMILES,fold change (FC)
1,CCCOc1ccc(-c2cc(OCCN(CC)CC)c3ccc(OC)cc3n2)cc1,16
2,CCCOc1ccc(-c2cc(OCCN3CCc4cc(OC)c(OC)cc4C3)c3cc(OC)cc(OC)c3n2)cc1,8

# Tested on: Staphylococcus aureus
# Assay: Antimicrobial activity against Staphylococcus aureus SA-1199B expressing wild type norA and co-expressing GrlA A116E mutant by microdilution method
# Assay type: organism-based
# Conditions: in vivo
# Procedure, shortened: as §1
row,SMILES,MIC [µM]
1,CCCOc1ccc(-c2cc(OCCN(CC)CC)c3ccccc3n2)cc1,> 241
2,CCCOc1ccc(-c2cc(OCCN(CC)CC)c3ccc(OC)cc3n2)cc1,> 245
3,CCCOc1ccc(-c2cc(OCCN3CCc4cc(OC)c(OC)cc4C3)c3c(OC)cc(OC)cc3n2)cc1,179
4,CCCOc1ccc(-c2cc(OCCN3CCc4cc(OC)c(OC)cc4C3)c3cc(OC)cc(OC)c3n2)cc1,45
5,COC(=O)[C@H]1[C@H]2C[C@@H]3c4[nH]c5cc(OC)ccc5c4CCN3C[C@H]2C[C@@H](OC(=O)c2cc(OC)c(OC)c(OC)c2)[C@@H]1OC [RESERPINE],> 164

# Tested on: not listed separately
# Assay: Cytotoxicity in human HepG2 cells assessed as reduction in cell viability incubated for 24 hrs by ATP bioluminescence assay
# Assay type: cell-based
# Conditions: not given
# Procedure, shortened: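 Cells were grown to confluence overnight in RPMI 1640 with 10% heat-inactivated fetal calf serum, penicillin and streptomycin. Monolayers were exposed for 24 h at 37 °C to scalar concentrations (0-250 µg/mL). Viability was read by ATP bioluminescence, each concentration in triplicate. CC50 is the concentration reducing cell number by 50% versus untreated controls.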
row,SMILES,CC50 at 24 h [µg/mL]
1,CCCOc1ccc(-c2cc(OCCN(CC)CC)c3ccc(OC)cc3n2)cc1,7.7
2,O=C(O)c1cn(C2CC2)c2cc(N3CCNCC3)c(F)cc2c1=O [CIPROFLOXACIN],139

# Molecular target: T1, Quinolone resistance protein NorA (Staphylococcus aureus)
# Assay: Inhibition of NorA in Staphylococcus aureus SA-1199B expressing GrlA A116E mutant assessed as reduction in EtBr efflux at 50 uM incubated for 5 mins by fluorescence based assay
# Conditions: not given
# Procedure, shortened: (§3)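 Cells were grown overnight in cation-supplemented Mueller-Hinton broth at 35 °C and subcultured to OD600 0.7–0.8. They were loaded at OD600 0.8 with 25 µM EtBr plus 100 µM CCCP (final) for 20 min at room temperature. Cells were then resuspended in fresh broth with or without compound, 50 µM for the single-point screen or a concentration series for IC50. Fluorescence (ex 485/em 645 nm) was read for 5 min. Inhibition was calculated from the fluorescence decrease versus untreated cells. Biological triplicate, each run twice.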
row,SMILES,inhibition [%]
1,CCCOc1ccc(-c2cc(OCCN(CC)CC)c3ccc(OC)cc3n2)cc1,100
2,CCCOc1ccc(-c2cc(OCCN3CCc4cc(OC)c(OC)cc4C3)c3c(OC)cc(OC)cc3n2)cc1,86.5
3,CCCOc1ccc(-c2cc(OCCN3CCc4cc(OC)c(OC)cc4C3)c3cc(OC)cc(OC)c3n2)cc1,86.7

# Tested on: Staphylococcus aureus
# Assay: Synergistic potentiation of ciprofloxacin-induced antimicrobial activity against wild type Staphylococcus aureus ATCC 25923 at 0.78 to 100 ug/ml by microdilution method based Checkerboard assay
# Assay type: functional, organism-based
# Conditions: not given
row,SMILES,synergistic potentiation of ciprofloxacin activity
1,CCCOc1ccc(-c2cc(OCCN(CC)CC)c3ccc(OC)cc3n2)cc1,Active
2,CCCOc1ccc(-c2cc(OCCN3CCc4cc(OC)c(OC)cc4C3)c3c(OC)cc(OC)cc3n2)cc1,Active
3,CCCOc1ccc(-c2cc(OCCN3CCc4cc(OC)c(OC)cc4C3)c3cc(OC)cc(OC)c3n2)cc1,Active

# Molecular target: T1, Quinolone resistance protein NorA (Staphylococcus aureus)
# Assay: Inhibition of NorA in Staphylococcus aureus SA-1199B expressing GrlA A116E mutant assessed as synergistic potentiation of ciprofloxacin-induced antimicrobial activity at 0.78 to 100 ug/ml by microdilution method based Checkerboard assay
# Conditions: not given
row,SMILES,inhibition
1,CCCOc1ccc(-c2cc(OCCN(CC)CC)c3ccc(OC)cc3n2)cc1,Active
2,CCCOc1ccc(-c2cc(OCCN3CCc4cc(OC)c(OC)cc4C3)c3c(OC)cc(OC)cc3n2)cc1,Active
3,CCCOc1ccc(-c2cc(OCCN3CCc4cc(OC)c(OC)cc4C3)c3cc(OC)cc(OC)c3n2)cc1,Active

# Molecular target: Quinolone resistance protein NorA (Staphylococcus aureus, UniProt P0A0J7, A116E)
# Assay: Inhibition of NorA in Staphylococcus aureus SA-1199B expressing GrlA A116E mutant assessed as reduction in EtBr efflux incubated for 5 mins by fluorescence based assay
# Conditions: not given
# Procedure, shortened: as §3
row,SMILES,IC50 [µM]
1,CCCOc1ccc(-c2cc(OCCN(CC)CC)c3ccc(OC)cc3n2)cc1,4.7
2,CCCOc1ccc(-c2cc(OCCN3CCc4cc(OC)c(OC)cc4C3)c3c(OC)cc(OC)cc3n2)cc1,1.6
3,CCCOc1ccc(-c2cc(OCCN3CCc4cc(OC)c(OC)cc4C3)c3cc(OC)cc(OC)c3n2)cc1,3.8
